# Assay results: ChEMBL document CHEMBL1212819, “Heteroadamantyl cannabinoids” (J Med Chem, 2010); call rule not given here
# How the values were obtained:
# Cannabinoid receptor 1 = Cannabinoid receptor 1 (Rattus norvegicus, UniProt P20272); assay: Displacement of [3H]CP-55940 from CB1 receptor in rat brain; assay type: tissue-based
# Procedure, shortened: (§1)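 Competition binding against [3H]CP-55,940. CB1 came from rat brain membranes, and CB2 from membranes of HEK293 cells expressing mouse or human CB2. Curves were fitted by nonlinear regression to give IC50, and Ki was calculated from IC50. Each experiment was run in triplicate, and Ki values come from a single experiment.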
# Cannabinoid receptor 2 [1] = target: Cannabinoid receptor 2 (Mus musculus, UniProt P47936); assay: Displacement of [3H]CP-55940 from mouse CB2 receptor expressed in HEK293 cell membranes; procedure, shortened: as §1
# Sequence of Cannabinoid receptor 2 (Mus musculus, UniProt P47936) (P47936 whole entry): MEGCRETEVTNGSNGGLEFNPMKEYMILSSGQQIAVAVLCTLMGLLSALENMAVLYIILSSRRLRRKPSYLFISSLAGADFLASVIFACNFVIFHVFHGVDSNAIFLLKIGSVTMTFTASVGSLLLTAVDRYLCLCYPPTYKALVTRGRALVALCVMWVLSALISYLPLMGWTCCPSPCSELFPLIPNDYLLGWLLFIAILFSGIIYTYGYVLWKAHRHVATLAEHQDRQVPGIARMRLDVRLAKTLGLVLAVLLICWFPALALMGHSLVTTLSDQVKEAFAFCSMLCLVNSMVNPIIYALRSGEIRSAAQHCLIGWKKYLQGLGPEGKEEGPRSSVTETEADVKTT
# Cannabinoid receptor 2 [2] = target: Cannabinoid receptor 2 (Homo sapiens, UniProt P34972); assay: Displacement of [3H]CP-55940 from human CB2 receptor expressed in HEK293 cell membranes; procedure, shortened: as §1
# Sequence of Cannabinoid receptor 2 (Homo sapiens, UniProt P34972) (P34972 whole entry): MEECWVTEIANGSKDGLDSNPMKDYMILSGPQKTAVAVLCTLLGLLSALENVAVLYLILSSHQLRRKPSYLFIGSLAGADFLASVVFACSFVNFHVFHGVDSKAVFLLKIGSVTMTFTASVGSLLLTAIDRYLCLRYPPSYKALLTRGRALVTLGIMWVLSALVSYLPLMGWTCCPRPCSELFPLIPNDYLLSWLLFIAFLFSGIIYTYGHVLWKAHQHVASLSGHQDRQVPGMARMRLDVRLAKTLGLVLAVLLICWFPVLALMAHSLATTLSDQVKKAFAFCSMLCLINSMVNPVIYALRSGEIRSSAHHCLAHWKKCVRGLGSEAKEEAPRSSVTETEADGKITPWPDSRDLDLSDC
# Sequence of Cannabinoid receptor 1 (P20272 whole entry): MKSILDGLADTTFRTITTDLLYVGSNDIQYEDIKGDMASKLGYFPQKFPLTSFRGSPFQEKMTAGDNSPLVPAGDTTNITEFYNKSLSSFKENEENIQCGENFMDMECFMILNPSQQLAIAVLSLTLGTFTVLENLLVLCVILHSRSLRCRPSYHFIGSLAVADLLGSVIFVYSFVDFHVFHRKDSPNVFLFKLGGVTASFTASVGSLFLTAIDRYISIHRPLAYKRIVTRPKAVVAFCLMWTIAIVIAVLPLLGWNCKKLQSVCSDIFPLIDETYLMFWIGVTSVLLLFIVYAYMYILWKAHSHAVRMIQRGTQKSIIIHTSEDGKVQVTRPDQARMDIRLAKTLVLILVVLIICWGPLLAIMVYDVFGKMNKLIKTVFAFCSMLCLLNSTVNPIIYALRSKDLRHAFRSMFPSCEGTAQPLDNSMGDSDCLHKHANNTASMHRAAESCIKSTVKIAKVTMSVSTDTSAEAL
Structure (SMILES),Ki (Cannabinoid receptor 1; read-out: Ki),Ki (Cannabinoid receptor 2 [1]),Ki (Cannabinoid receptor 2 [2]; read-out: Ki),Ki (Cannabinoid receptor 1),Ki (Cannabinoid receptor 2 [2]; hek293)
CC1(C)Oc2cc(N3C4CC5CC3CC(C4)O5)cc(O)c2[C@@H]2C[C@H](O)CC[C@H]21,1.8 µM,1.2 µM,1.8 µM,–,–
CC1(C)Oc2cc(N3C4CC5CC3CC(C4)O5)cc(O)c2[C@@H]2C[C@@H](O)CC[C@H]21,22.4 µM,17 µM,14.9 µM,–,–
CC1(C)Oc2cc(C(=O)N3C4CC5CC3CC(C4)O5)cc(O)c2[C@@H]2C[C@H](O)CC[C@H]21,–,2.5 µM,20 µM,Not Active,–
CC1(C)Oc2cc(C(=O)N3C4CC5CC3CC(C4)O5)cc(O)c2[C@@H]2C[C@@H](O)CC[C@H]21,–,8.6 µM,25 µM,Not Active,–
CC1(C)Oc2cc(CN3C4CC5CC3CC(C4)O5)cc(O)c2[C@@H]2C[C@H](O)CC[C@H]21,10 µM,8.7 µM,15 µM,–,–
CC1(C)Oc2cc(CN3C4CC5CC3CC(C4)O5)cc(O)c2[C@@H]2C[C@@H](O)CC[C@H]21,125 µM,7.5 µM,5 µM,–,–
CC1(C)Oc2cc(C(=O)NC34CC5CC(CC(C5)C3)C4)cc(O)c2[C@@H]2C[C@H](O)CC[C@H]21,80 µM,0.5 µM,8.7 µM,–,–
CC1(C)Oc2cc(C(=O)NC34CC5CC(CC(C5)C3)C4)cc(O)c2[C@@H]2C[C@@H](O)CC[C@H]21,375 µM,7.5 µM,35 µM,–,–
CC1(C)Oc2cc(C(=O)NC3C4CC5CC(C4)CC3C5)cc(O)c2[C@@H]2C[C@H](O)CC[C@H]21 (some centres undefined),15 µM,1.2 µM,2.7 µM,–,–
CC1(C)Oc2cc(C(=O)NC3C4CC5CC(C4)CC3C5)cc(O)c2[C@@H]2C[C@@H](O)CC[C@H]21 (some centres undefined),100 µM,3.7 µM,15 µM,–,–
CC1(C)Oc2cc(CNC34CC5CC(CC(C5)C3)C4)cc(O)c2[C@@H]2C[C@H](O)CC[C@H]21,150 µM,0.5 µM,10 µM,–,–
CC1(C)Oc2cc(CNC34CC5CC(CC(C5)C3)C4)cc(O)c2[C@@H]2C[C@@H](O)CC[C@H]21,100 µM,5 µM,25 µM,–,–
CC1(C)Oc2cc(CNC3C4CC5CC(C4)CC3C5)cc(O)c2[C@@H]2C[C@H](O)CC[C@H]21 (some centres undefined),150 µM,6.2 µM,20 µM,–,–
CC1(C)Oc2cc(CNC3C4CC5CC(C4)CC3C5)cc(O)c2[C@@H]2C[C@@H](O)CC[C@H]21 (some centres undefined),–,7.5 µM,25 µM,Not Active,–
CC1(C)Oc2cc(C34CC5CC(CC(C5)O3)C4)cc(O)c2[C@@H]2C[C@H](O)CC[C@H]21,0.023 µM,0.018 µM,0.019 µM,–,–
CC1(C)Oc2cc(C34CC5CC(CC(C5)O3)C4)cc(O)c2[C@@H]2C[C@@H](O)CC[C@H]21,0.55 µM,0.54 µM,1.3 µM,–,–
CC1=CC[C@@H]2[C@@H](C1)c1c(O)cc(C34CC5CC(CC(C5)C3)C4)cc1OC2(C)C,–,–,–,–,Not Active
